The source made the active and inactive calls. No cut-off for these calls is given here.
Key:
[1] = target: T1, 11-beta-hydroxysteroid dehydrogenase 1 (Homo sapiens, UniProt P28845); assay: Inhibition of human recombinant 11-beta-HSD1 expressed in HEK293 cells at 10 uM; assay type: cell-based; design: scale not given: the % may be the effect or the level left
Method in brief: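 Lysates of HEK-293 cells expressing human 11β-HSD1; conversion of 200 nM tritiated cortisone with 500 µM NADPH, test compound at 10 µM; percent inhibition reported.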
Target sequence in this assay (P28845 whole entry, looked up): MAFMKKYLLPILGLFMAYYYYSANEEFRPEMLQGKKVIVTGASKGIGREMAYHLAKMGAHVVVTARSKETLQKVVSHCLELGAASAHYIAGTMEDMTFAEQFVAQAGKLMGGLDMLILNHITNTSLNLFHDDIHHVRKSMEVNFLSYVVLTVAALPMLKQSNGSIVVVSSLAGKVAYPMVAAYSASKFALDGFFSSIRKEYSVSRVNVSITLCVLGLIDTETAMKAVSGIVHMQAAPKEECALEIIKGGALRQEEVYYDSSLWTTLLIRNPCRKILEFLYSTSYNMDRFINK

[2] = target: T1, 11-beta-hydroxysteroid dehydrogenase 1; assay: Inhibition of human recombinant 11-beta-HSD1 transfected in intact HEK293 cells; assay type: cell-based
Method in brief: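 HEK-293 cells cotransfected (calcium phosphate) with 11β-HSD1 and H6PDH plasmids, replated after 6 h at 30000 cells/well in steroid-free DMEM for 18 h. Inhibitor 50 nM–20 µM final with 200 nM radiolabeled cortisone, 90 min at 37 °C; stopped with excess unlabeled steroids in methanol, TLC, scintillation counting. Mean ± SD, at least four experiments.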
Target sequence in this assay (P28845 whole entry): as the sequence (P28845 whole entry, looked up) above

[3] = target: T2, 11-beta-hydroxysteroid dehydrogenase type 2 (Homo sapiens, UniProt P80365); assay: Inhibition of human recombinant 11betaHSD2 transfected in intact HEK293 cells; assay type: cell-based
T2 sequence (P80365 whole entry): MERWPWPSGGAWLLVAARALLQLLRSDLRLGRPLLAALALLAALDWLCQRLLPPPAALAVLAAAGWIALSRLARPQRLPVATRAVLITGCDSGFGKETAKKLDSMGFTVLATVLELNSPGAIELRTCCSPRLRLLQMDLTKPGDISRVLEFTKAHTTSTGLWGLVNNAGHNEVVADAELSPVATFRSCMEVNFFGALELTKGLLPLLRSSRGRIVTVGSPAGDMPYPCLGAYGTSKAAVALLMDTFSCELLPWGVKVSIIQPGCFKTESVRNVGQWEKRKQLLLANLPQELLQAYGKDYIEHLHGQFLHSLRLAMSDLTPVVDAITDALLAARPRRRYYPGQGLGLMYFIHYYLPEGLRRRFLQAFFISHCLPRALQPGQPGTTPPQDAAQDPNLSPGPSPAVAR

[4] = test system: HEK293; assay: Cytotoxicity against HEK293 cells upto 40 uM by MTT assay; assay type: functional, cell-based; conditions: Homo sapiens
Method in brief: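 HEK-293 cells on poly-D-lysine-coated wells exposed 4 h at 37 °C to 40 µM compound, then fresh medium with 0.5 mg/mL MTT; formazan dissolved in DMSO, absorbance A570 − A690. Controls: chloroform 1% v/v and NaOH 50 mM.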

[5] = target: T3, 17-beta-hydroxysteroid dehydrogenase type 1 (Homo sapiens, UniProt P14061); assay: Inhibition of human recombinant 17betaHSD1 expressed in HEK293 cells; assay type: cell-based
T3 sequence (P14061 whole entry): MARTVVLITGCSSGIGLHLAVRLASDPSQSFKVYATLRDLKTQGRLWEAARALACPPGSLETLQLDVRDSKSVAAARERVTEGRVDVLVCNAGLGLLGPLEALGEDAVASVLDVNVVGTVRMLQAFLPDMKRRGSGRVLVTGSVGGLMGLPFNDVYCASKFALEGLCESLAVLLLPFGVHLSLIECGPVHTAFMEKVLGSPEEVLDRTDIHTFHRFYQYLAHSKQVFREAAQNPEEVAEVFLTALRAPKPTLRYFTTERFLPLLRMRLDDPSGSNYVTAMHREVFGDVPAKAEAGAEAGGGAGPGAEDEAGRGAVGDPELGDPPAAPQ
Method in brief: (§1)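 Lysates of HEK-293 cells expressing human recombinant enzyme; inhibitor 50 nM–30 µM final, DMSO ≤0.1%. 11β-HSD1: 200 nM [1,2,6,7-3H]cortisone, 500 µM NADPH. 17β-HSD1: 200 nM radiolabeled estrone, 500 µM NADPH. 17β-HSD2: 200 nM radiolabeled estradiol, 500 µM NADP+. IC50 by nonlinear regression, first-order kinetics; mean ± SD, at least four experiments.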

[6] = target: T4, 17-beta-hydroxysteroid dehydrogenase type 2 (Homo sapiens, UniProt P37059); assay: Inhibition of human recombinant 17-beta-HSD2 expressed in HEK293 cells; assay type: cell-based; method in brief: as §1
T4 sequence (P37059 whole entry): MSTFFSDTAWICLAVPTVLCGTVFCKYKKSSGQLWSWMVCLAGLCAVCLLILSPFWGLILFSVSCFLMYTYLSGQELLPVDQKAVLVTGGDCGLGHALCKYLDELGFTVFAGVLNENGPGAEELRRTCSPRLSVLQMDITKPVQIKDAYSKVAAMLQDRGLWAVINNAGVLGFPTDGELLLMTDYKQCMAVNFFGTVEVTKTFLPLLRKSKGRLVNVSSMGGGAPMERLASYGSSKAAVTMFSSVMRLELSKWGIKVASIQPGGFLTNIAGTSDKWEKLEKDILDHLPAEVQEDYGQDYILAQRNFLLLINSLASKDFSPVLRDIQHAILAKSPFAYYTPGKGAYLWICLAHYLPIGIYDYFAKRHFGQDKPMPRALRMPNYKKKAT

[7] = target: T5, 11-beta-hydroxysteroid dehydrogenase 1 (Mus musculus, UniProt P50172); assay: Inhibition of 11-beta-HSD1-dependent cortisone conversion to cortisol in mouse intact C2C12 cells; assay type: functional, cell-based
T5 sequence (P50172 whole entry): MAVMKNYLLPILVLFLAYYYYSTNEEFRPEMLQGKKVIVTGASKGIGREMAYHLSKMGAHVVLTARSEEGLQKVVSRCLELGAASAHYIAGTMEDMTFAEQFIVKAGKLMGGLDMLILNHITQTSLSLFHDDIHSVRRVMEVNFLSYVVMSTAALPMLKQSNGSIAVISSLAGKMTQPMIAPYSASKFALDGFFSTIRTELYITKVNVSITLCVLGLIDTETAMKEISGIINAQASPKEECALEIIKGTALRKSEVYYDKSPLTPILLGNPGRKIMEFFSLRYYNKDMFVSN
Method in brief: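 Differentiation: confluent C2C12 myoblasts kept 7 days in DMEM with 2% horse serum to form myotubes. Day-7 myotubes incubated 1 h at 37 °C with 200 nM radiolabeled cortisone and varying inhibitor (formation linear over 15–60 min). Steroids extracted from medium with ethyl acetate, separated by TLC, conversion by scintillation counting.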

[8] = target: T5, 11-beta-hydroxysteroid dehydrogenase 1; assay: Inhibition of 11-beta-HSD1-dependent cortisone conversion to cortisol in mouse intact 3T3 L1 cells; assay type: functional, cell-based
Method in brief: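 3T3-L1 preadipocytes grown to confluence, held 48 h, differentiated 48 h (0.25 mM IBMX, 0.5 µM dexamethasone, 1 µg/mL insulin), then insulin medium 72 h, then insulin-free. Adipocytes incubated 45 min at 37 °C with 200 nM radiolabeled cortisone plus inhibitor at various concentrations. Medium steroids extracted, separated by TLC, scintillation counted.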

[9] = target: T6, Glucocorticoid receptor (Homo sapiens, UniProt P04150); assay: Inhibition of GR-mediated transactivation of galactosidase reporter gene in HEK293 cells in absence of 11betaHSD1; assay type: functional, cell-based
T6 sequence (P04150 whole entry): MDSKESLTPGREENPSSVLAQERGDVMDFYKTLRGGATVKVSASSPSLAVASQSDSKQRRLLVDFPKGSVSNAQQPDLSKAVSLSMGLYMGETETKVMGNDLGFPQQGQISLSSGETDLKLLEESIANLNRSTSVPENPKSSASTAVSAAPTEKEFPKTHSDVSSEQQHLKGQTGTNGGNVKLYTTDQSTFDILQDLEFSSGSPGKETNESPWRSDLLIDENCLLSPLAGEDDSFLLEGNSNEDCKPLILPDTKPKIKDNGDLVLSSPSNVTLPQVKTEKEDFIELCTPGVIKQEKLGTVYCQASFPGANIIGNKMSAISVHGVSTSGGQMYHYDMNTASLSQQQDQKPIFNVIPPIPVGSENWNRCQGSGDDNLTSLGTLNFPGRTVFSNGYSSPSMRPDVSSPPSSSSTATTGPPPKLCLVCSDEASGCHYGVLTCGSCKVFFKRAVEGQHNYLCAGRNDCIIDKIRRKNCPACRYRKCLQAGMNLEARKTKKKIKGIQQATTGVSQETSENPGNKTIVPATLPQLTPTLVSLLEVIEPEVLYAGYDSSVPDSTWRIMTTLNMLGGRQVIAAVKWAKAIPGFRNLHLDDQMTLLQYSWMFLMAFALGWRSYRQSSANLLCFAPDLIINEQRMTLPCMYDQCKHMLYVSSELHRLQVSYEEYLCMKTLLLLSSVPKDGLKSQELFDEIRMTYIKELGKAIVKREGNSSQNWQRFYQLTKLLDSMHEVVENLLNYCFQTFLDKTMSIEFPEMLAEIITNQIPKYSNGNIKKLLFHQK
Method in brief: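 HEK-293 cells transfected with pMMTV-LacZ, pCMV-LUC and GR plus empty pcDNA3 (no 11β-HSD1/H6PDH). After 6 h, washed into steroid-free medium, then 24 h with 100 nM cortisol and graded inhibitor. β-Galactosidase normalized to luciferase, as % of steroid-only control. Four independent experiments, means ± SD.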

[10] = target: T7, Mineralocorticoid receptor (Homo sapiens, UniProt P08235); assay: Antagonist activity against MR; assay type: functional
T7 sequence (P08235 whole entry): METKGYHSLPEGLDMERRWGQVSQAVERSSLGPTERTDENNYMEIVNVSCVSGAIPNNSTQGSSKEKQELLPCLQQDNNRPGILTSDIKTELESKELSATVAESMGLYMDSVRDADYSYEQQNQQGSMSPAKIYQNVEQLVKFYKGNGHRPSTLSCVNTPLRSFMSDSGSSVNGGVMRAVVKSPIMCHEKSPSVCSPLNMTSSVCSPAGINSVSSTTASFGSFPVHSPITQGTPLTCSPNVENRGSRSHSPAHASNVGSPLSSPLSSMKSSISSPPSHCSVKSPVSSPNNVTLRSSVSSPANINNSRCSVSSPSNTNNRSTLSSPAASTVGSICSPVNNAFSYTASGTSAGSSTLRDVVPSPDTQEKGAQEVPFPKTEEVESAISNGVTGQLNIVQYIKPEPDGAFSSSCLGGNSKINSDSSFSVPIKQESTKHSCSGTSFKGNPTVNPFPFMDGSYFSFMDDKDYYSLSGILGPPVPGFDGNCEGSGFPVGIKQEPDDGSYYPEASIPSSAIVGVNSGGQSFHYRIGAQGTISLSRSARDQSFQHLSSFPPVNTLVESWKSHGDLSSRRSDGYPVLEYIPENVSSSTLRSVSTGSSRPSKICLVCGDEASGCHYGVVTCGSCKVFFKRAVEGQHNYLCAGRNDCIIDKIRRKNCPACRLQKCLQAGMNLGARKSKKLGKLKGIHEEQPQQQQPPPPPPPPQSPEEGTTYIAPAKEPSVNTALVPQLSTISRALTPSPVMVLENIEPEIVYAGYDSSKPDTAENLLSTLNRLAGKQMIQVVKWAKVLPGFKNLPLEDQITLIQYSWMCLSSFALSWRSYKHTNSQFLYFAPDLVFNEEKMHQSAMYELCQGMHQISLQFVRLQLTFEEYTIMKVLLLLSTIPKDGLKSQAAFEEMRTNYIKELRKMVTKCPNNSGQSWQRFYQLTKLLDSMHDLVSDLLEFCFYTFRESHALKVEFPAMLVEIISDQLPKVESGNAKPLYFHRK
Method in brief: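 HEK-293 cells on poly-L-lysine-coated wells, transfected with pMMTV-LacZ reporter, pCMV-LUC control and MR expression vector plus empty pcDNA3. […] Four independent experiments, means ± SD.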

[11] = target: Mineralocorticoid receptor (Homo sapiens) (UniProt P08235); assay: Inhibition of MR-mediated transactivation of galactosidase reporter gene in HEK293 cells

| SMILES | Activity [1] [%] | IC50 [2] [µM] | IC50 [3] [µM] | Activity [4] | IC50 [5] [µM] | IC50 [6] [µM] | IC50 [7] [µM] | IC50 [8] [µM] | IC50 [9] [µM] | IC50 [10] [µM] | Activity [11] |
| --- | --- | --- | --- | --- | --- | --- | --- | --- | --- | --- | --- |
| CC1(C)[C@@H](N)CC[C@]2(C)[C@H]3C(=O)C=C4[C@@H]5C[C@@](C)(C(=O)O)CC[C@]5(C)CC[C@@]4(C)[C@]3(C)CC[C@@H]12 | > 70 | 1.02 | 6.04 | Not toxic | > 30 | – | – | – | – | – | – |
| CC(=O)O[C@H]1CC[C@]2(C)[C@H]3C(=O)C=C4[C@@H]5C[C@@](C)(C(=O)O)CC[C@]5(C)CC[C@@]4(C)[C@]3(C)CC[C@H]2C1(C)C [ACETOXOLONE] | > 70 | – | – | Not toxic | 18.8 | 3.78 | – | – | – | – | – |
| COC(=O)[C@@]1(C)CC[C@]2(C)CC[C@]3(C)C(=CC(=O)[C@@H]4[C@@]5(C)CC[C@H](Oc6ccccc6C(=O)O)C(C)(C)[C@@H]5CC[C@]43C)[C@@H]2C1 | > 70 | 3.84 | 48 | Not toxic | – | 10.3 | – | – | – | – | – |
| COc1ccc(CCNC(=O)C23CCC(C)(C(=O)C2=O)C3(C)C)cc1OC (centres undefined) | > 70 | 5.21 | – | Not toxic | 20.2 | – | 4.17 | 3.9 | – | – | – |
| CC(=O)OC1CC[C@]2(C)C3=C(C(=O)C[C@H]2C1(C)C)[C@]1(C)CCC(C(C)CCC(=O)O)[C@@]1(C)CC3=O (some centres undefined) | > 70 | – | – | Not toxic | – | – | – | – | 11.8 | 21 | – |
| C[C@]12CCC(=O)C=C1CC[C@@H]1[C@@H]2C(=O)C[C@@]2(C)[C@H]1CC[C@]2(O)C(=O)CO | – | – | – | – | – | – | – | – | – | – | inactive |
| C[C@H]1C[C@@]2(C)CC[C@](C)(C(=O)N[C@H](Cc3ccccc3)C(=O)O)C[C@@]2(C)C2=CC(=O)[C@@H]3[C@@]4(C)CC[C@H](O)C(C)(C)[C@@H]4CC[C@@]3(C)[C@@]21C | > 70 | – | – | Not toxic | > 30 | 23.6 | – | – | – | – | – |

— ChEMBL document CHEMBL1148531, “The discovery of new 11beta-hydroxysteroid dehydrogenase type 1 inhibitors by common feature pharmacophore modeling and virtual screening” (J Med Chem, 2006)
